The source made the active and inactive calls. The rule behind the calls is not given here.
Assays:
Assay type in all cases: functional, cell-based
AEC = assay: Increase in DAF2 monitored NO production in BAEC at 10 mM after 30 mins; conditions: Bos taurus
Method in brief: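 Bovine aortic endothelial cells grown in DMEM/10% FBS, exposed to 10 mM compound in normal Krebs solution (pH 7.4) for 30 min at 37 °C. Then loaded with 10 µM DAF-2DA for 30 min, fixed with 4% paraformaldehyde for 5 min, and imaged by fluorescence microscopy (ex/em 495/515 nm). Output is % of Krebs-only control fluorescence.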

GH3 [1] = assay: Area under DAF2 monitored nitrite production in GH3 cells-incubation period curve
GH3 [2] = assay: Increase in DAF2 monitored NO production in GH3 cells at 30 mins
Method in brief: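 GH3 cells in F10 with 10% FBS and 15% horse serum, treated 30 min at 37 °C with 3, 10 or 30 mM compound in normal Krebs (pH 7.4). Loaded with 10 µM DAF-2DA for 30 min, fixed in 4% paraformaldehyde, and fluorescence read by densitometry at 495/515 nm. Reported as % of Krebs-only control; mean ± S.E. of three values from three sessions.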

GH3 [3] = assay: Increase in DAF2 monitored nitrite production in GH3 cells at 30 mins

Structure (SMILES) | Activity (AEC) | AUC (GH3 [1]) | Activity (GH3 [2]) | Activity (GH3 [3])
N=C(N)NCCC[C@@H](N)C(=O)O | Active | 2470 ng·h/mL | – | –
NC(N)=NCCC[C@H](N)C(=O)OC[C@H]1O[C@H](O)[C@H](O)[C@@H](O)[C@H]1O | Active | – | Active | Active
NC(N)=NCCC[C@@H](N)C(=O)OC[C@H]1O[C@H](O)[C@H](O)[C@@H](O)[C@H]1O | Active | 7500 ng·h/mL | – | –
N=C(N)NCCC[C@H](N)C(=O)O | Active | 1390 ng·h/mL | – | –
